Data as given in ChEMBL document CHEMBL4627281, “A small molecule inhibitor of PCSK9 that antagonizes LDL receptor binding via interaction with a cryptic PCSK9 binding groove” (Bioorg Med Chem, 2020).
The source made the active and inactive calls. The rule behind the calls is not given here.

What was measured:
[1] = molecular target: PCSK9/LDLR (Homo sapiens, UniProt Q8NBP7); assay: Inhibition of recombinant human His-tagged PCSK9 interaction with recombinant LDLR AB domain (unknown origin) measured after 3 hrs by horseradish peroxidase-coupled TMB substrate based spectrophotometry; format: protein assay
Outline: (§1)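 ELISA plates pre-coated with LDLR-EGF-AB domain. Compounds serially diluted from 10 mM DMSO stocks in reaction buffer, with 7 ng His-tagged human PCSK9 added, 3 h at room temperature with shaking. Binding detected with biotinylated anti-His antibody (1 h), then HRP-streptavidin (20 min), then substrate (15 min); absorbance read at 450/540 nm. IC50 taken from the % inhibition curve.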

[2] = molecular target: Mast/stem cell growth factor receptor Kit (Homo sapiens, UniProt P10721); assay: Inhibition of recombinant human N-terminal GST-tagged c-Kit (544 to end residues) expressed in baculovirus infected Sf21 insect cells using FAM-labelled P22 peptide as substrate preincubated for 10 mins followed by substrate addition and measured after 1 hr in presence of ATP by fluorescence assay
[3] = molecular target: Tyrosine-protein kinase ABL1 (Homo sapiens, UniProt P00519); assay: (§2) Inhibition of recombinant human N-terminal His-tagged Abl (2 to 1130 residues) expressed in baculovirus expression system using FAM-labelled P2 peptide as substrate preincubated for 10 mins followed by substrate addition and measured after 1 hr in presence of ATP by fluorescence assay
[4] = molecular target: Platelet-derived growth factor receptor beta (Homo sapiens, UniProt P09619); assay: as §2, with “GST-tagged PDGFRbeta cytoplasmic domain (557” for “His-tagged Abl (2”, “1106” for “1130”, “P22” for “P2”
[5] = molecular target: Proto-oncogene tyrosine-protein kinase Src (Homo sapiens, UniProt P12931); assay: Inhibition of recombinant human full-length N-terminal GST-tagged SRC (1 to 536 residues) expressed in baculovirus expression system using FAM-labelled P4 peptide as substrate preincubated for 10 mins followed by substrate addition and measured after 1 hr in presence of ATP by fluorescence assay
[6] = Clearance in CD1 mouse at 0.4 mg/kg, iv administered as cassette dose measured upto 24 hrs by LC-MS/MS analysis; format: ADME, organism-based; details: in vivo
Outline: (§3)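 Male CD1 mice (second cassette 28–29 g, 7–8 weeks) given one IV 5-in-1 cassette at 0.4 mg/kg per compound in 5% DMAC/5% Solutol HS15/90% saline. Blood (~20 µL) into K2EDTA from the facial vein at 0.083–24 h, terminal bleed by cardiac puncture under isoflurane. Blood diluted with deionised water, stored at −80 °C, analysed by positive-ESI mass spectrometry.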

[7] = Volume of distribution at steady state in CD1 mouse at 0.4 mg/kg, iv administered as cassette dose measured upto 24 hrs by LC-MS/MS analysis; format: ADME, organism-based; details: in vivo, read-out: Vdss; outline: as §3
[8] = Terminal half life in CD1 mouse at 0.4 mg/kg, iv administered as cassette dose measured upto 24 hrs by LC-MS/MS analysis; format: ADME, organism-based; details: in vivo, read-out: beta t1/2 (converted); outline: as §3
[9] = AUClast in CD1 mouse at 0.4 mg/kg, iv administered as cassette dose measured upto 24 hrs by LC-MS/MS analysis; format: ADME, organism-based; design: time < 24 hr, dose 0.4 mg/kg, route intravenous; details: in vivo; outline: as §3
[10] = AUCinfinity in CD1 mouse at 0.4 mg/kg, iv administered as cassette dose measured upto 24 hrs by LC-MS/MS analysis; format: ADME, organism-based; design: dose 0.4 mg/kg, route intravenous, time infinity; details: in vivo; outline: as §3
[11] = Mean residence time (0 to infinity) in CD1 mouse at 0.4 mg/kg, iv administered as cassette dose measured upto 24 hrs by LC-MS analysis; format: ADME, organism-based; details: in vivo; outline: as §3
[12] = test system: PCSK9/LDLR (Homo sapiens), Q8NBP7+P01130 [D374Y]; assay: Inhibition of PCSK9 D374Y mutant (unknown origin) and LDLR protein-protein interaction in human HepG2 cells assessed as increase in Bodipy FL-labelled LDL uptake preincubated for 16 hrs followed by Bodipy FL-labelled LDL addition and measured after 4 hrs by fluorescence assay; format: cell-based
Outline: (§4)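 HepG2 cells seeded at 2 × 10^5 cells/mL and attached overnight, then incubated 16 h with PCSK9-D374Y (2 μg/mL) plus compound (0.1 or 1 µM). Medium replaced with 10 μg/mL Bodipy FL LDL for 4 h. Cells washed with warm PBS; fluorescence read at ex 485/em 530 nm. Mean ± S.D.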

[13] = molecular target: PCSK9/LDLR (Homo sapiens) (UniProt Q8NBP7+P01130); assay: Inhibition of recombinant human His-tagged PCSK9 interaction with recombinant LDLR AB domain (unknown origin) at higher concentration measured after 3 hrs by horseradish peroxidase-coupled TMB substrate based spectrophotometry relative to control; format: protein assay; outline: as §1
[14] = test system: PCSK9/LDLR (Homo sapiens), Q8NBP7+P01130 [D374Y]; assay: Inhibition of PCSK9 D374Y mutant (unknown origin) and LDLR protein-protein interaction in human HepG2 cells assessed as increase in Bodipy FL-labelled LDL uptake at 0.1 or 1 uM preincubated for 16 hrs followed by Bodipy FL-labelled LDL addition and measured after 4 hrs by fluorescence assay; format: cell-based; outline: as §4

Sequence of Proto-oncogene tyrosine-protein kinase Src (P12931 2-536 limits assumed): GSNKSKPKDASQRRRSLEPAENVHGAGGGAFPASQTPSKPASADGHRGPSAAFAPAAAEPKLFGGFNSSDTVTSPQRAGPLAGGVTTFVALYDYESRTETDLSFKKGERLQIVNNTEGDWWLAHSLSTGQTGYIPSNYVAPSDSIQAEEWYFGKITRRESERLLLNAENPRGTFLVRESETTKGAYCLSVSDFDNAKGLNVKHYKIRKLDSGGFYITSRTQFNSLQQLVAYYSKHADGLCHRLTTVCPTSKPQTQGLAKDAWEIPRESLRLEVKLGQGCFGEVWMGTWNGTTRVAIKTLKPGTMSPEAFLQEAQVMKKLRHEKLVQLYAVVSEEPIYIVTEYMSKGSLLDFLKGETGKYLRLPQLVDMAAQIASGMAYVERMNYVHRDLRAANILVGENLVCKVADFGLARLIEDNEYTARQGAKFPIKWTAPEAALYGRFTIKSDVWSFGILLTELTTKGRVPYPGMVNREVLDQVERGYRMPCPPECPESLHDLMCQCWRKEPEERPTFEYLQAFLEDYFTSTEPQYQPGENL
Sequence of PCSK9/LDLR (Q8NBP7 31-152 limits assumed): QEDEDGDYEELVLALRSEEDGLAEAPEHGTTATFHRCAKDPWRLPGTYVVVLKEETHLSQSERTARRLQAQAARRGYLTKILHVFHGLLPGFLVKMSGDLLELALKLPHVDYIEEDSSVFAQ
Sequence of PCSK9/LDLR (Q8NBP7 153-692 limits assumed): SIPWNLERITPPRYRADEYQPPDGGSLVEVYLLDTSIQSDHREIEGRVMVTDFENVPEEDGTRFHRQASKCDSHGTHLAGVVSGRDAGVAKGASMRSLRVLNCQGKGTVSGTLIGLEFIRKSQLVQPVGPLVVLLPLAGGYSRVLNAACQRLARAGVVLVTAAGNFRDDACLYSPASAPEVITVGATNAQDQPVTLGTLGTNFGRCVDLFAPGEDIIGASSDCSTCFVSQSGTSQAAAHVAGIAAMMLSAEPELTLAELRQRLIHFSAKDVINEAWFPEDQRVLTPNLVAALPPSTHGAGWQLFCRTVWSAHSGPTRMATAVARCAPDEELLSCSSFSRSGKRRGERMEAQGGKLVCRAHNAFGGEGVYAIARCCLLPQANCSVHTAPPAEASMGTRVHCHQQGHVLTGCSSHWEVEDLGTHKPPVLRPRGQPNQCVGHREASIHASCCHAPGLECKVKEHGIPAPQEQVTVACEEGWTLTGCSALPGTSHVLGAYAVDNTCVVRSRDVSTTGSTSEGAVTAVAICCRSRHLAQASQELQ
Sequence of PCSK9/LDLR (P01130 22-860 partner limits assumed): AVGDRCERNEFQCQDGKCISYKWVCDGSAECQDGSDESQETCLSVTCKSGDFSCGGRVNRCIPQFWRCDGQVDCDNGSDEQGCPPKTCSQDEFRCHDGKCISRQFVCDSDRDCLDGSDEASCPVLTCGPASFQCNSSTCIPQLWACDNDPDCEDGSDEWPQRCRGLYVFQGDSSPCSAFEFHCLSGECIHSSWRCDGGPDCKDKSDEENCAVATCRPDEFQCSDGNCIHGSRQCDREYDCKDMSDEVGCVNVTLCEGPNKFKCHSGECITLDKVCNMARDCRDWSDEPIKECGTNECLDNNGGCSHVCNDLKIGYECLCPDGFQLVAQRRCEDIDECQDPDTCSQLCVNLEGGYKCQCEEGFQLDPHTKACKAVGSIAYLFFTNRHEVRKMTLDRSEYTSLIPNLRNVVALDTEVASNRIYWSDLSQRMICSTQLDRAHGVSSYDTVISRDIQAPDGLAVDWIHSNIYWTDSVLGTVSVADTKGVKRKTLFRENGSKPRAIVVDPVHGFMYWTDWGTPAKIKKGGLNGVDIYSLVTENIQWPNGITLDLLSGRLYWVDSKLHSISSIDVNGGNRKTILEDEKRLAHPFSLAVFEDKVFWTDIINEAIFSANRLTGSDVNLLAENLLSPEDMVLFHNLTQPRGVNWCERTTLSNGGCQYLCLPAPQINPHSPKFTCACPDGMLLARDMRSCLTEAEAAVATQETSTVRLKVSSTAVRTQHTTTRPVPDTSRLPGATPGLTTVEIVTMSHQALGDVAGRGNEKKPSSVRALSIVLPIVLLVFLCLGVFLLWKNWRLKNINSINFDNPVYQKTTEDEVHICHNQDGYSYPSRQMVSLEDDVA
Sequence of Platelet-derived growth factor receptor beta (P09619 whole entry, the tested form may be a part): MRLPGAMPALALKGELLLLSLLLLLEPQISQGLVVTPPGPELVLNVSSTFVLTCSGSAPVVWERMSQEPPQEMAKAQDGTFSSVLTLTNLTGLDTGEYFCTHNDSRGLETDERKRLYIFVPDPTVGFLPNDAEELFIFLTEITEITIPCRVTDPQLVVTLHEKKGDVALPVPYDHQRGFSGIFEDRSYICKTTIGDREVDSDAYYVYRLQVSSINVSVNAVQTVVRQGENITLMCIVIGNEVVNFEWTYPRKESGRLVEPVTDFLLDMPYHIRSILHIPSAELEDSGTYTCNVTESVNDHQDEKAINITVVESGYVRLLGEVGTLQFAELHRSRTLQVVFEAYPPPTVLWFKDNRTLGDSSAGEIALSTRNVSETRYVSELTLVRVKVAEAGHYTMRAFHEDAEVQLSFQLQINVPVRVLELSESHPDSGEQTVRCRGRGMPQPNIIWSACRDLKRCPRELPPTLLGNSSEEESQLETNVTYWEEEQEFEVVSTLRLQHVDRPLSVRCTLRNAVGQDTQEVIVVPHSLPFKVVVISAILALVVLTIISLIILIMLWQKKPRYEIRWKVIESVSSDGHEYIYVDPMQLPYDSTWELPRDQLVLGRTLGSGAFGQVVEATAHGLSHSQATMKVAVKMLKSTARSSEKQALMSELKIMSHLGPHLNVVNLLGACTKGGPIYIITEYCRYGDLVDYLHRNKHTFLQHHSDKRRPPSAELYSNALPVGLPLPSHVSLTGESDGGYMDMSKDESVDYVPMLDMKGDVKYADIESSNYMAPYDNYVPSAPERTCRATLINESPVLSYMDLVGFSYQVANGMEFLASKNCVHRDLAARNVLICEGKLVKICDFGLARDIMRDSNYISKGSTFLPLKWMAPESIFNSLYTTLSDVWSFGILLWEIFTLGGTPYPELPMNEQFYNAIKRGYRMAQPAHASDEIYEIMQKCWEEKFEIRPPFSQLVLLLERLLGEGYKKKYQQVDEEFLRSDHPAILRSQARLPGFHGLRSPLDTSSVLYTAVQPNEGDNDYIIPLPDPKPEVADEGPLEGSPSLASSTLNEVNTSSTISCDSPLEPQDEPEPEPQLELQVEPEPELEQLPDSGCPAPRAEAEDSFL
Sequence of Mast/stem cell growth factor receptor Kit (P10721 whole entry, the tested form may be a part): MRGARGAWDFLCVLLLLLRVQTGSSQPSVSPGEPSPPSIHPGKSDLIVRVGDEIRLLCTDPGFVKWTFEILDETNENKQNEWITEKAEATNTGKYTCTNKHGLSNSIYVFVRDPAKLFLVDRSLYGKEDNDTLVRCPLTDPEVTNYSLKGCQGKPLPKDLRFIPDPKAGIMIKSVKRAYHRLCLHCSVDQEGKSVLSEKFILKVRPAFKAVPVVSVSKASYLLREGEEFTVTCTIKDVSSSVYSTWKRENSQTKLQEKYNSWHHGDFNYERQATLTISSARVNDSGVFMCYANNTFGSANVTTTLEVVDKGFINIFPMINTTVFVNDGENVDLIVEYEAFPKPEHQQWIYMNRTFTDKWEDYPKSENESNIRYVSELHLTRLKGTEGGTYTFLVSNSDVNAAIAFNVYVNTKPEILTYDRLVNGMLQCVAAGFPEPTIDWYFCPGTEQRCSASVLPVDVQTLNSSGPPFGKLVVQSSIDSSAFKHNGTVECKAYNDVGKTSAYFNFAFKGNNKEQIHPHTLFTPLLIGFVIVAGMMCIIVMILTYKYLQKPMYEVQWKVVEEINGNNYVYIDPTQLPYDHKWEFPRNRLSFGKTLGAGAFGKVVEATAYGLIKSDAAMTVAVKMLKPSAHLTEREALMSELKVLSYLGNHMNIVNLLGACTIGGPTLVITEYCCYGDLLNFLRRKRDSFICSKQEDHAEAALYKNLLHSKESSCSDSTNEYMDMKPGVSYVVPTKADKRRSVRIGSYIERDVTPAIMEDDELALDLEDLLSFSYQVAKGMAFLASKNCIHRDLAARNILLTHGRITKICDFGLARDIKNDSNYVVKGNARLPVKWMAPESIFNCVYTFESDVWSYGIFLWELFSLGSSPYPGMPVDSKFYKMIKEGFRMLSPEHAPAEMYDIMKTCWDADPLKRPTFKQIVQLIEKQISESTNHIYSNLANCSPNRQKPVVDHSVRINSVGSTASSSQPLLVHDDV
Sequence of PCSK9/LDLR (Homo sapiens) (P01130 22-860 partner limits assumed): as the sequence (P01130 22-860 partner limits assumed) above
Sequence of PCSK9/LDLR (Homo sapiens) (Q8NBP7 31-152 limits assumed): as the sequence (Q8NBP7 31-152 limits assumed) above
Sequence of PCSK9/LDLR (Homo sapiens) (Q8NBP7 153-692 limits assumed): as the sequence (Q8NBP7 153-692 limits assumed) above

IC50 [1] [µM]	IC50 [2] [µM]	IC50 [3] [µM]	IC50 [4] [µM]	IC50 [5] [µM]	clearance [6] [mL/min/kg]	Vd [7] [L/kg]	half-life [8] [h]	AUC(0-t) at 24 h [9] [ng·h/mL]	AUC(0-inf) [10] [ng·h/mL]	MRT inf [11] [h]	inhibition [12]	Imax [13] [%]	inhibition [14]	Compound
26.3	> 10	> 10	> 10	> 10										Cc1ccc(C(=O)Nc2cc(N3CCN(C)CC3)cc(-n3cnc(C)c3)c2)cc1
2.57	9.87	> 10	> 10	> 10										Cc1cn(-c2cc(CN3CCCC[C@H]3C(N)=O)cc(NC(=O)c3ccc(C)c(Nc4nccc(-c5ccc(F)cc5)n4)c3)c2)cn1
9.28	0.347	> 10	> 10	> 10										Cc1cn(-c2cc(CCC(=O)O)cc(NC(=O)c3ccc(C)c(Nc4nccc(-c5ccccc5)n4)c3)c2)cn1
7.41	0.302		> 10	> 10										CCCCc1cc(NC(=O)c2ccc(C)c(Nc3nccc(-c4ccccc4)n3)c2)cc(-n2cnc(C)c2)c1
13.4	6	> 10	> 10	> 10	110	1.72	0.216	58.5	63.7	0.239				Cc1cn(-c2cc(CCS(N)(=O)=O)cc(NC(=O)c3ccc(C)c(Nc4nccc(-c5ccccc5)n4)c3)c2)cn1
14	> 10	> 10	> 10	> 10										Cc1cn(-c2cc(CN3CCCC[C@H]3C(=O)O)cc(NC(=O)c3ccc(C)c(Nc4nccc(-c5ccc(F)cc5)n4)c3)c2)cn1
8.4	0.592		2.48	> 10										Cc1cn(-c2cc(NC(=O)c3ccc(C)c(Nc4nccc(-c5ccccc5)n4)c3)cc(C(F)(F)F)c2)cn1
11.3	2.77	> 10	> 10	> 10										Cc1cn(-c2cc(/C=C/C(=O)O)cc(NC(=O)c3ccc(C)c(Nc4nccc(-c5ccccc5)n4)c3)c2)cn1
0.491	1.49		1.51	4.36	52.5	3.74	1.64	116	127	1.19				Cc1cn(-c2cc(NC(=O)c3ccc(C)c(Nc4nccc(-c5ccccc5)n4)c3)cc(N3CCNCC3)c2)cn1
0.428	1.96	> 10	2.04	> 10	23.5	13.3	10.8	243	297	10.4				Cc1cn(-c2cc(CN3CCC[C@H](N)C3)cc(NC(=O)c3ccc(C)c(Nc4nccc(-c5ccc(F)cc5)n4)c3)c2)cn1
0.078	0.227	> 10	3.29	2.61 to 2.62	50.8	6.7	2.77	128	133	2.3	Dose-dependent effect	> 35		Cc1cn(-c2cc(NC(=O)c3ccc(C)c(Oc4cccc5ccncc45)c3)cc(N3CCN(C)CC3)c2)cn1
13.4	0.618	> 10	> 10	> 10	12.5	1.69	2.15	508	541	2.27				Cc1cn(-c2cc(NC(=O)c3ccc(C)c(Oc4ccccc4)c3)cc(C(F)(F)F)c2)cn1
3.29	0.093	> 10	> 10	> 10										Cc1ccc(C(=O)Nc2cccc(N3CCN(C)CC3)c2)cc1Nc1nccc(-c2ccc(F)cc2)n1
40.1	0.79	> 10	> 10	> 10										Cc1cn(-c2cc(NC(=O)c3ccc(C)c(Nc4nccc(-c5ccc(F)cc5)n4)c3)cc(N3CCOCC3)c2)cn1
0.759	> 10	> 10	7.66	> 10	17.5	9.26	7.36	338	384	8.98		20	inactive	Cc1cn(-c2cc(NC(=O)c3ccc(C)c(Oc4ccccc4)c3)cc(N3CCN(C)CC3)c2)cn1
0.758	2.88	> 10	> 10	> 10	32.8	4.3	2.21	189	204	2.16	Dose-dependent effect	> 35		Cc1cn(-c2cc(NC(=O)c3ccc(C)c(Nc4nccc(-c5ccccc5)n4)c3)cc(N3CCN(C)CC3)c2)cn1
10.7	3.1	> 10	5.52	> 10										Cc1cc(-c2cc(NC(=O)c3ccc(C)c(Nc4nccc(-c5ccc(F)cc5)n4)c3)cc(N3CCN(C)CC3)c2)on1
0.714	2.57	> 10	5.42	> 10	35.7	5.65	3.29	166	187	2.66				Cc1cn(-c2cc(CN3CCN(C)CC3)cc(NC(=O)c3ccc(C)c(Nc4nccc(-c5ccccc5)n4)c3)c2)cn1
2.13	> 10	> 10	> 10	> 10	81	4.7	1.09	78	83	0.96				Cc1cn(-c2cc(NC(=O)c3ccc(C)c(C(=O)c4cccc(C#N)c4)c3)cc(N3CCN(C)CC3)c2)cn1
9.8														Cc1cn(-c2cc(NC(=O)c3ccc(C)c(Nc4nccc(-c5cccnc5)n4)c3)cc(C(F)(F)F)c2)cn1 [NILOTINIB]
